Screening results deposited in PubChem BioAssay by several laboratories.
Rows were chosen to be rich in hits. Some 2.2% of all compounds tested hit in one or more screens of this group.
MDM2 E3 inh = blocks human Mdm2 ubiquitin ligase activity; cell-based MDM2 ubiquitination luciferase reporter, 2 h; 0 = plate control, 100 = twice control, blank-subtracted; 210,000 compounds, 0.11% hits; signal enhancement, % at 5 µM;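 active means signal enhancement of 30% or more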;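 further: luminescence tracks abundance of the self-degrading MDM2-luciferase fusion protein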
Target sequence (Q00987 whole entry, looked up, the tested form may be a part): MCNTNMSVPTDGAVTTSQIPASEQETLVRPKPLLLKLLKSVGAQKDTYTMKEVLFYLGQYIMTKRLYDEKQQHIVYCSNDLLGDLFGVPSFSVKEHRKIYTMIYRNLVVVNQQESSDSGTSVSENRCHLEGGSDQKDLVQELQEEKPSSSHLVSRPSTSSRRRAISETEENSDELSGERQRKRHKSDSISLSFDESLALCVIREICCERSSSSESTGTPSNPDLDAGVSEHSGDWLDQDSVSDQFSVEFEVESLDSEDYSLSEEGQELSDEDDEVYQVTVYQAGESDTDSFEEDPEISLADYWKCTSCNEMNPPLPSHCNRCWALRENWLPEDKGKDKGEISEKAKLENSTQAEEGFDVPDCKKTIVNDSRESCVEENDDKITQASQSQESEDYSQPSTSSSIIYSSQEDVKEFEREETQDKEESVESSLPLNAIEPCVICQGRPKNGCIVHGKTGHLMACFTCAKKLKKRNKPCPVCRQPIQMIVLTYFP
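test system = mammalian cells stably expressing self-ubiquitinating, self-degrading MDM2 E3–luciferase fusion | quantity = 2000 cells/well | incubation = cell settling 4 h, compound treatment 2 h, both 37 °C | signal = luminescence with SteadyLite reagent, 15 min at room temperature | evaluation = % enhancement relative to plate controls after blank subtraction | benchmarks = plate controls and plate blanks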
Insulin prom up = MIN6 insulin promoter up-regulation | MIN6 insulin promoter-GFP reporter, high-content imaging; hits give high values | 190,000 compounds, 0.3% hits | z-score at 5 µM;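 active means z-score above 3 at 5 µM with at least 500 cells counted in the well; inconclusive means wells under 500 cells, flagged as cytotoxic or low count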
Hsp70 act = transcriptional activators of Hsp70. activation, % at 10 µM. HeLa Hsp70 promoter luciferase reporter, luminescence; scaled: vehicle 0, proteasome-inhibitor control 100%. 200,000 compounds, 0.04% hits;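 active means activation above the mean across all tested compounds plus 3 SD, cutoff set per campaign, cut at about 5.5% in these data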;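 further: 100% = MG132 at 30 µM as the positive control and 0% = DMSO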
RBBP9 inhibitor = inhibitors of human serine hydrolase RBBP9. 220,000 compounds, 0.2% hits. inhibition, % at 7.94 µM. recombinant RBBP9, FP-Rh probe fluorescence polarization. AID 1515;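 active means inhibition above the campaign mean of all tested compounds plus 3 SD, cut at about 14% in these data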;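 further: plate controls were DMSO wells with RBBP9 for no effect and wells lacking RBBP9 protein for full effect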
Target sequence (O75884 whole entry, looked up): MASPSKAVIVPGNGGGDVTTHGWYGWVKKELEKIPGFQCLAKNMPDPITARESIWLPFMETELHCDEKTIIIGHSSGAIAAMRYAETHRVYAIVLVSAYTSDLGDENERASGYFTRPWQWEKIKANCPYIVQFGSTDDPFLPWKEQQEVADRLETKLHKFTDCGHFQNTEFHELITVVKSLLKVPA
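Assay system: recombinant human RBBP9; Reagent: Serine-hydrolase probe FP-Rh, 375 nM pre-mixing; Doses: 7.94 µM single dose, 0.794% DMSO; Incubation: 30 min then 45 min, 25 °C; Detection: fluorescence polarization (mP), excitation 525 nm, emission 598 nm; Evaluation: percent inhibition from mP, scaled between DMSO and no-protein wells.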
Insulin prom inh = TRM-6 insulin promoter activity inhibition | AID 1273 | inhibition, % at 2 µM | 130,000 compounds, 0.9% hits | TRM-6 cells, insulin promoter-eGFP reporter, imaging; reporter expression induced with tamoxifen;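 active means inhibition above the mean plus 3 SD, with well images judged a real hit on visual review, cut at about 60% in these data, passing the limit was not always enough; inconclusive means inhibition over the cutoff but images rejected on review; inactive means inhibition not above the cutoff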
Wee1 degr inh = inhibitors of human Wee1 degradation | P30291 | HeLa Luc-Wee1K328M stability, luciferase luminescence; 100% = proteasome inhibitor MG132 effect | reporter increase, % at 5 µM | 220,000 compounds, 1.2% hits;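 active means activation above the mean of all tested compounds plus 3 SD, set per screening run, cut at about 8.8% in these data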;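 further: cells exposed to compound for 20 h before luminescence read; 0% = DMSO alone and 100% = MG132 at 30 µM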
Numbers without * were called inactive; i = inactive; ? = inconclusive; / = not tested or not shown.

SMILES	MDM2 E3 inh	Insulin prom up	Hsp70 act	RBBP9 inhibitor	Insulin prom inh	Wee1 degr inh
CCc1nccn1S(=O)(=O)c1cc(Br)ccc1OC	-28	0.65	0	2	-45	-1
Cc1ccc(S(=O)(=O)n2c3ccc(F)cc3c3nc(C)sc32)cc1	3	-0.04	0	-10	/	6
CC(=O)OC1CCC(OC(C)=O)c2c1n([O-])c(C)c(C)[n+]2=O (stereo not given)	-40	0.8	0	4	-100	11*
COc1ccc(NC(=O)COC(=O)C2CC3C=CC2C3)cc1 (stereo not given)	-22	-0.05	0	5	79*	3
CCn1c2ccccc2c2cc(N=C3SC(CC(=O)Nc4ccccc4OC)C(=O)N3C)ccc21 (stereo not given)	-20	-1.2	0	-5	/	0
Cc1ccc(NC(=O)c2ccc(F)cc2F)cc1NS(C)(=O)=O	-7	/	/	-8	/	9.2*
O=C(COC(=O)c1cc(S(=O)(=O)N2CCCCC2)ccc1N1CCOCC1)NC1CCS(=O)(=O)C1 (stereo not given)	-4	-0.13	0	-2	/	7
CN(C)c1ccnc(SCc2ccccc2Cl)c1C#N	-2	-0.38	0	-11	73*	2
Cc1ccccc1Nc1nc(N)nc(CSc2n[nH]c(N)n2)n1	-6	1.4	/	-4	/	-1
COc1cc2c3nnc(-c4ccc(F)cc4)c-3cn(Cc3ccccc3F)c2cc1OC	-5	6.3*	0	-4	i	2
C(=Nc1ccc(Nc2ccccc2)cc1)c1ccc2ccccc2c1	8	0.57	0	7	64*	-2
COc1ccccc1N1CCN(C(c2ccc(F)cc2)c2nnnn2C(C)C)CC1 (stereo not given)	-2	-0.64	0	-2	/	3
Cn1c(CN2CCCC2)nc2cc(NC(=O)c3cccs3)ccc21	-14	0.38	0	-14	0	1
Fc1ccc(COc2cccc(CNCc3ccncc3)c2)cc1	-26	-2.2	0	6	/	1
Cc1cccc(NC(=O)CSc2nc(N)c(NC(=O)c3cccs3)c(=O)[nH]2)c1	/	-0.07	0	-5	-25	9.3*
O=C(NCc1ccccc1)N1CCC(n2cnc3cc(F)ccc32)CC1	17	0.83	0	-6	78*	-1
CN(C(=O)c1c(Br)cnn1C)C12CC3CC(CC(C3)C1)C2	/	-0.07	0	1	39	0
Cc1ccc(CNC(=O)C2CCCCC2C(=O)O)cc1 (stereo not given)	12	-0.24	0	2	3	2
C/C(=N\Nc1ccc(S(=O)(=O)Nc2ccccc2)cc1[N+](=O)[O-])c1ccc(N2CCOCC2)cc1	-10	-0.8	0	-6	/	0
CCNC(=O)N1CCOCC1	/	-0.25	0	2	86*	-2
Cc1ccc(NC(=O)c2sc3nc(CCl)[nH]c(=O)c3c2C)c(C)c1	-5	-0.25	0	1	25	16*
CCOc1ccccc1C1C(C(=O)Nc2ccccc2OC)=C(C)Nc2nnnn21 (stereo not given)	-14	/	0	-4	-23	-2
CC1CN(C(=O)c2ccccc2)c2ccccc2NC1=O (stereo not given)	1	0.06	0	-1	15	1
C=C(C)C1CC=C(C)/C(=N/NC(=O)c2ccc(NC(=O)CCC)cc2)C1 (stereo not given)	-7	0.45	0	-1	83*	-1
COc1ccc(C2C(CC(=O)O)=C(O)C(=O)N2c2ccccc2)cc1 (stereo not given)	34*	0.88	0	-8	-18	-2
SMILES	MDM2 E3 inh	Insulin prom up	Hsp70 act	RBBP9 inhibitor	Insulin prom inh	Wee1 degr inh
Cc1ccc(C)c(NC(=O)CSc2nc(N)c(NC(=O)c3cccs3)c(=O)[nH]2)c1	/	-0.37	0	-10	-10	1
O=C(O)C12CC3CC(C1)CC(n1ncc(NCc4ccco4)c(Cl)c1=O)(C3)C2	-14	0.15	/	-1	/	10*
C#CCOCCOCCOCCNc1nc(N2CCN(C(=O)C([C@@H](C)CC)n3cc(C(N)CC(C)C)nn3)CC2)nc(N2CCN(C(=O)[C@H](CCC(=O)O)n3cc(C(N)Cc4ccc(O)cc4)nn3)CC2)n1 (stereo not given in full)	/	-0.43	0	-8	/	11*
CCCCSc1nsc(NC(C)=O)n1	-10	0.52	1	-6	/	1
O=C1c2ccccc2C(=O)C1c1nccc2ccccc12	-73	-1.9	0	-4	12	10*
COc1ccc(C(=O)NCCCOc2cccc(NC(C)=O)c2)cc1	-1	-0.43	/	-1	/	2
Brc1ccc2c(c1)OCCOCCOc1cc(Br)ccc1OCCOCCOCCO2	-20	-1.5	0	-12	-30	-1
Cc1ccc(NC(=O)CC2S/C(=N/N=C/c3c[nH]c4ccccc34)NC2=O)cc1 (stereo not given)	/	0.16	0	0	53	9.7*
COc1ccc(C(=O)c2nccc3ccccc23)cc1	-5	0.47	0	-3	/	10*
O=C(N/N=C/c1ccccc1)c1ccc(N2CCOCC2)c([N+](=O)[O-])c1	-4	0.33	0	-9	-42	0
Cn1cc(/C=C2\SC(=S)N(NC(=O)c3cccc(Cl)c3)C2=O)c2ccccc21	/	7.3*	/	-4	/	1
COC(=O)c1ccc(-c2nc(-c3cccs3)no2)cc1	-80	0.1	-1	2	/	1
COc1ccc(-n2nnnc2SCC(=O)c2ccc3c(c2)OCCO3)cc1	-8	/	-1	2	79*	2
CC1(C)Cc2c(c(-c3ccccc3)[nH]c(=O)c2C#N)CO1	0	3.4*	0	-4	/	-4
Cc1ccc(NC(=O)CCn2c(=S)oc3ccccc32)cc1	-1	0.14	0	-9	36	2
CCCC(C(=O)Nc1nccs1)c1ccccc1 (stereo not given)	-20	-1.2	0	-8	28	0
CC(=O)c1cccc(NC(=O)c2ccoc2C)c1	-1	1.4	0	6	/	0
CCN(CC)S(=O)(=O)c1ccc(N2CCOCC2)c(NC(=O)COc2ccc(C#N)cc2)c1	-16	-1.4	/	-3	/	1
CCn1nc(C)c(Br)c1-c1nc(-c2cccc(C)c2)no1	-11	-0.31	/	-14	/	0
CCS(=O)(=O)c1ccc(O)c(NC(=O)CC2(CC(=O)O)CCCC2)c1	-14	/	/	-4	/	-2
O=C(O)CSc1nc2ccccc2o1	-12	0.6	0	-7	6	-3
C=CCNc1ncnc2c1[nH]c1ccc(Cl)cc12	-7	0.14	0	0	93*	-1
Cc1ccc(S(=O)(=O)CCC(=O)Nc2ccc3nc(C)sc3c2)cc1	-5	0.57	0	-11	/	11*
C[C@H](NC(=O)c1nc[nH]c1C(=O)NCCCCCNC(=O)OC(C)(C)C)C(=O)OCc1ccccc1	/	-0.24	0	0	/	9.1*
Cc1c(C(=O)COC(C)(C)C)[nH]c2ccccc12	-15	-0.28	0	-7	/	3
CNC(=O)COC(=O)COc1ccc2c(C)cc(=O)oc2c1	-5	0.4	0	5	/	-2
Cc1ccc(/C=N/NC(=O)NC23CC4CC(CC(C4)C2)C3)o1	-11	0.38	/	-8	/	10*
COc1ccc2c(CC(=O)NCc3cccs3)coc2c1	-8	0.02	0	-6	-29	1
CC(C)c1nc2c(c(=O)c3ccccc3n2C)c(=O)n1CCc1ccccc1	-7	-0.39	/	-2	/	10*
CC(=O)Oc1ccc2c(=O)c(-c3nc4ccccc4s3)coc2c1	-40	/	0	-3	-64	9.1*
